The source made the active and inactive calls. The calls are words filed in the database; no cut-off is given here.
Columns and labels:
Mus musculus = species on record: Mus musculus; test: Inhibition of IL2-induced STAT5 phosphorylation at Y694 in CD4+ T lymphocytes isolated from C57BL/6J mouse at 0.5 to 5 uM preincubated for 2 hrs followed by activation with plate-bound anti-CD3/anti-CD28 and IL2 for 15 mins by Western blot analysis; format: cell-based
Outline: (§1)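 CD4+ T cells from C57BL/6J mice, sorted by AutoMACS; activated 15 min with plate-bound anti-CD3 and/or anti-CD28 with IL-2, IL-6 or IL-4; lysed with protease inhibitors plus 10 mM NaF and 1 mM Na3VO4; Bradford-normalised immunoblots for pSTAT1 (Tyr701), pSTAT5 (Tyr694), pSTAT6 (Tyr641) and total STATs.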

[1] = Cytotoxicity against human BEAS2B cells assessed as cell viability after 72 hrs by MTS assay; format: cell-based; conditions: beas-2b
Outline: (§2)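 Beas-2B seeded at 2000 cells/well; 10 mM DMSO stocks serially diluted in DMSO and equal amounts added to cultures; 72 h at 37 °C; medium replaced by 1:5 MTS/PBS, 1 h further incubation; viable cells read as optical density at 490 nm.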

[2] = biological target: T1, Signal transducer and transcription activator 6 (Mus musculus) (UniProt P52633); test: Inhibition of IL4-induced STAT6 phosphorylation at Y641 in CD4+ T lymphocytes isolated from C57BL/6J mouse preincubated for 2 hrs followed by activation with plate-bound anti-CD3/anti-CD28 and IL4 for 15 mins by Western blot analysis; format: cell-based; outline: as §1
T1 sequence (whole entry): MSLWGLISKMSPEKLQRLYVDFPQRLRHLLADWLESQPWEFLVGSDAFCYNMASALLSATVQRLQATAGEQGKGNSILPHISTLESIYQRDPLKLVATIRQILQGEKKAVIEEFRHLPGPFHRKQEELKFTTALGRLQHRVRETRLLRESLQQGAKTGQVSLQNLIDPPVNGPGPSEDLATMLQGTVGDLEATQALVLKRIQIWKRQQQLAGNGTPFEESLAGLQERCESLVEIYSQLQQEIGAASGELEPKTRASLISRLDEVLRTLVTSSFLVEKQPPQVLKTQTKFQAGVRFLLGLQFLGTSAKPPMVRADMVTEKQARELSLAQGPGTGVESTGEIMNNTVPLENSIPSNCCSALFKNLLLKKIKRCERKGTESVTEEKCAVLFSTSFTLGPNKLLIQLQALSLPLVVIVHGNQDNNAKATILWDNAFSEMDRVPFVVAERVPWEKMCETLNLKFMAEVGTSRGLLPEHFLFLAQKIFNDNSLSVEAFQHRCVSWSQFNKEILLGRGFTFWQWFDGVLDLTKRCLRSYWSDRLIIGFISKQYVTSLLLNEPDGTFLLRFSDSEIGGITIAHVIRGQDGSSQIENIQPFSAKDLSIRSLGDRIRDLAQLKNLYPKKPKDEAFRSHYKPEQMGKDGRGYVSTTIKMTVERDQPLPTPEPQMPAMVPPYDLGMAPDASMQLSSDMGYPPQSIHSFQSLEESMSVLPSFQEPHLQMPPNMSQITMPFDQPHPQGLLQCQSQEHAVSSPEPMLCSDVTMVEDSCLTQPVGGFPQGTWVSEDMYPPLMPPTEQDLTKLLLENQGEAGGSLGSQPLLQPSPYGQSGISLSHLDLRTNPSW

[3] = biological target: T2, Signal transducer and activator of transcription 1 (Mus musculus) (UniProt P42225); test: Inhibition of IL6-induced STAT1 phosphorylation at Y701 in CD4+ T lymphocytes isolated from C57BL/6J mouse preincubated for 2 hrs followed by activation with plate-bound anti-CD3/anti-CD28 and IL6 for 15 mins by Western blot analysis; format: cell-based; outline: as §1
T2 sequence (whole entry): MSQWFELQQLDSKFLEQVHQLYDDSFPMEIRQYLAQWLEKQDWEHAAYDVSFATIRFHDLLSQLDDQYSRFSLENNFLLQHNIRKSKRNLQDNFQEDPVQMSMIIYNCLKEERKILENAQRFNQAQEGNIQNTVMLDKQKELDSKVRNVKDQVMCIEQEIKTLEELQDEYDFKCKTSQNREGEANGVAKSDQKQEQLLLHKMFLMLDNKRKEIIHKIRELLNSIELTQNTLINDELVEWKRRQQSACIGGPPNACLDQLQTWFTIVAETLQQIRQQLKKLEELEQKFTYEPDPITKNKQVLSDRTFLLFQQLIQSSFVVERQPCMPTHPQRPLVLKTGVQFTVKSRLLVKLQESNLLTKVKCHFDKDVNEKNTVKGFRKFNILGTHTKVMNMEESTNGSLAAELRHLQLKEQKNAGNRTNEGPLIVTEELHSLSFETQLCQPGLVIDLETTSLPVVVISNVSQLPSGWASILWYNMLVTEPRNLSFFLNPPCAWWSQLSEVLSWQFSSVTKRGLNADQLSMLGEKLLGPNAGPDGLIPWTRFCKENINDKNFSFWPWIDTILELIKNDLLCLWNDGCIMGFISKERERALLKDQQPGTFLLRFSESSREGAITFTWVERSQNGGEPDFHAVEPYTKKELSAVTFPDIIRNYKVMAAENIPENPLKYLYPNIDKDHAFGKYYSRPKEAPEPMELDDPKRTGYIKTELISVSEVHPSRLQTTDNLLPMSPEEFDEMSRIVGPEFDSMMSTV

[4] = biological target: T3, Signal transducer and activator of transcription 6 (Homo sapiens) (UniProt P42226); test: Inhibition of IL4-stimulated STAT6 phosphorylation at tyrosine 641 in human Beas-2B cells at 0.025 to 5 uM incubated for 2 hrs followed by stimulation with IL4 for 1 hr by Western blot assay; format: cell-based
T3 sequence (whole entry): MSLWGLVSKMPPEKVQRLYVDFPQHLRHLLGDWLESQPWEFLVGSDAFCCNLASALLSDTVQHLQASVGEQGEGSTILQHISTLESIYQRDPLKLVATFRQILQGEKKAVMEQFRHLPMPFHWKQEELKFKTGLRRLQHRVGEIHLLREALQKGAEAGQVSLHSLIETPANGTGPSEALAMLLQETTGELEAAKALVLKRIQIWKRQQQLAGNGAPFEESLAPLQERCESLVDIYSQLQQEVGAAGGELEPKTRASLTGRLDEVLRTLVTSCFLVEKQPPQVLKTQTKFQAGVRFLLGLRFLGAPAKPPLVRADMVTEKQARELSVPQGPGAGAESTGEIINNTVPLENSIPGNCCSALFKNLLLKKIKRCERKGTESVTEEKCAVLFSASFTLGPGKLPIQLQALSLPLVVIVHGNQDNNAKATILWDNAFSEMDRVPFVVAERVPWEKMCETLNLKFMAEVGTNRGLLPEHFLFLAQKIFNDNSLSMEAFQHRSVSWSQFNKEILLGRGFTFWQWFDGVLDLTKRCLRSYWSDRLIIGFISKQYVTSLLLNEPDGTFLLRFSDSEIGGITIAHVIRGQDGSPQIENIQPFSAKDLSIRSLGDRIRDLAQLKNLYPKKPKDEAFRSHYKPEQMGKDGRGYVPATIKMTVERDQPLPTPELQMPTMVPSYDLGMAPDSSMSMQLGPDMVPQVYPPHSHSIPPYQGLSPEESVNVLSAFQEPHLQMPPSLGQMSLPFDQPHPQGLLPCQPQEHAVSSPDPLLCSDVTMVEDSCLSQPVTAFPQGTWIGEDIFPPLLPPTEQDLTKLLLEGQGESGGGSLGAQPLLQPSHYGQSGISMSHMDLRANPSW
Outline: (§3)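 Beas-2B seeded at 3.0 × 10^5 cells/well the day before; prodrugs from DMSO stocks added to final concentrations for 2 h, then IL-4 (2 ng/mL) for 1 h. PBS-washed cells lysed with PMSF, protein by modified Lowry; blots blocked in 3% BSA/TBST, probed for pSTAT6 (Tyr641), stripped and reprobed for total STAT6; ECL on X-ray film.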

[5] = biological target: Signal transducer and activator of transcription 3 (Mus musculus) (UniProt P42227); test: Inhibition of IL6-induced STAT3 phosphorylation at S727 in CD4+ T lymphocytes isolated from C57BL/6J mouse preincubated for 2 hrs followed by activation with plate-bound anti-CD3/anti-CD28 for 15 mins by Western blot analysis
Chain of Signal transducer and activator of transcription 3 (Mus musculus) (P42227 whole entry, the tested form may be a part): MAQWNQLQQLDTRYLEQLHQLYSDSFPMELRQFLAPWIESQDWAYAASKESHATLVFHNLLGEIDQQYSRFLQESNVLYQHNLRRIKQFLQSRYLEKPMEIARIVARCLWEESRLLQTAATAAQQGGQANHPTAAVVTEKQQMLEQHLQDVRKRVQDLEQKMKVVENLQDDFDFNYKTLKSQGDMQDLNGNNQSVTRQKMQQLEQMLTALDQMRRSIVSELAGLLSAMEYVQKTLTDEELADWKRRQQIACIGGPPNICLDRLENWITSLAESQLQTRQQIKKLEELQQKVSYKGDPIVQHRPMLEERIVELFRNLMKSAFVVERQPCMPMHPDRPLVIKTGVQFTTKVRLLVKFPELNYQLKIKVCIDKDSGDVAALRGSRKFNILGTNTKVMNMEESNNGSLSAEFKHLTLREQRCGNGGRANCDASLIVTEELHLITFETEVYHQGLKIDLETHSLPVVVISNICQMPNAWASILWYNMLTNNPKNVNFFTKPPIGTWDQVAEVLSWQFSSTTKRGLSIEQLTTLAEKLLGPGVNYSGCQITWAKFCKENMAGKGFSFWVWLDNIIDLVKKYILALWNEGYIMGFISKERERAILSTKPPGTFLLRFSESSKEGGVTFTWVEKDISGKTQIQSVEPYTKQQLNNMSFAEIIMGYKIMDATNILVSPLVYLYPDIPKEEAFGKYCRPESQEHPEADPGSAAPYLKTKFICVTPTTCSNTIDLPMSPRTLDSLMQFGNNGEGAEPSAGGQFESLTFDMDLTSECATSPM

[6] = biological target: T3, Signal transducer and activator of transcription 6 (Homo sapiens); test: Inhibition of IL-13-stimulated STAT6 SH2 domain phosphorylation in human Beas-2B cells assessed as inhibition of CCL26 mRNA expression preincubated for 2 hrs followed by stimulation with IL-13 for 24 hrs by RT-PCR analysis
[7] = biological target: T3, Signal transducer and activator of transcription 6 (Homo sapiens); test: Inhibition of IL-13-stimulated STAT6 SH2 domain phosphorylation in human Beas-2B cells assessed as inhibition of CCL26 mRNA expression at 100 nM preincubated for 2 hrs followed by stimulation with IL-13 for 24 hrs by RT-PCR analysis relative to control
[8] = Cytotoxicity against human BEAS2B cells assessed as cell viability at <=1 uM after 72 hrs by MTS assay; format: cell-based; conditions: beas-2b; outline: as §2
[9] = biological target: T3, Signal transducer and activator of transcription 6 (Homo sapiens); test: Inhibition of IL4-induced STAT6 phosphorylation at tyrosine 641 in human Beas-2B cells at 100 to 500 nM incubated for 2 hrs followed by stimulation with IL4 for 1 hr by Western blot assay; format: cell-based; outline: as §3
[10] = biological target: T3, Signal transducer and activator of transcription 6 (Homo sapiens); test: Inhibition of IL4-induced STAT6 phosphorylation in human MDA-MB-468 cells at 0.1 to 5 uM incubated for 2 hrs followed by stimulation with IL4 for 1 hr by Western blot assay; format: cell-based
Outline: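 MDA-MB-468 breast cancer cells serum-starved, treated with prodrugs, then IL-4 stimulated; pSTAT6 read by Western blot.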

[11] = biological target: RAC-alpha serine/threonine-protein kinase (Homo sapiens) (UniProt P31749); test: Inhibition of EGF-induced AKT phosphorylation at S473 in human MDA-MB-468 cells at 100 nM incubated for 2 hrs followed by stimulation with EGF for 1 hr by Western blot assay; format: cell-based
Chain of RAC-alpha serine/threonine-protein kinase (Homo sapiens) (P31749 whole entry): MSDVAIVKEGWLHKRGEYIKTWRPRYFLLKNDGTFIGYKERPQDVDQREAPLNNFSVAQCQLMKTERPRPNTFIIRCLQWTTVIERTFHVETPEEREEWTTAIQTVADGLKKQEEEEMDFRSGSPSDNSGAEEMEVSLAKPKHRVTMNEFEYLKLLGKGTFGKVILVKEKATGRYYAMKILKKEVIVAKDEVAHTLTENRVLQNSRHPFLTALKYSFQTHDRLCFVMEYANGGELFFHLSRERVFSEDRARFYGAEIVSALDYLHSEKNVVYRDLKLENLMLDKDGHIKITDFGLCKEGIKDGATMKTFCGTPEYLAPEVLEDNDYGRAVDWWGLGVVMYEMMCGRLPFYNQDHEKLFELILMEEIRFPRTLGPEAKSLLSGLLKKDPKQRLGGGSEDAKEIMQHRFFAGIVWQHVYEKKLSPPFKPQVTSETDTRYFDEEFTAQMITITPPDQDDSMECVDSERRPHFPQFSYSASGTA

[12] = biological target: T3, Signal transducer and activator of transcription 6 (Homo sapiens); test: Inhibition of IL4-induced STAT6 phosphorylation at tyrosine 641 in human Beas-2B cells at 0.05 to 5 uM incubated for 2 hrs followed by stimulation with IL4 for 1 hr by Western blot assay; format: cell-based; outline: as §3
[13] = biological target: T3, Signal transducer and activator of transcription 6 (Homo sapiens); test: Inhibition of IL4-induced STAT6 phosphorylation at tyrosine 641 in human Beas-2B cells at 50 to 100 nM incubated for 2 hrs followed by stimulation with IL4 for 1 hr by Western blot assay; format: cell-based; outline: as §3
[14] = biological target: RAC-alpha serine/threonine-protein kinase (Homo sapiens) (UniProt P31749); test: Inhibition of EGF-induced AKT phosphorylation at S473 in human MDA-MB-468 cells at 5 uM incubated for 2 hrs followed by stimulation with EGF for 1 hr by Western blot assay; format: cell-based

Row | inhibition [2] | inhibition [3] | inhibition [4] | inhibition [5] | inhibition [6] | inhibition [7] | inhibition [9] | inhibition [10] | inhibition [11] | inhibition [12] | inhibition [13] | inhibition [14] | SMILES | inhibition (Mus musculus) | Activity [1] | Activity [8]
1 | Active | inactive | Active | inactive |  |  |  |  |  |  |  |  | C/C(=C\C(=O)N[C@H](C(=O)N1CCC[C@H]1C(=O)N(C)C1CCCCC1)C(C)(C)C)c1ccc(C(F)(F)P(=O)(OCOC(=O)C(C)(C)C)OCOC(=O)C(C)(C)C)cc1 | Active | Non-toxic | 
2 | inactive | inactive |  | inactive | Dose-dependent effect | > 50% |  |  |  |  |  |  | CC(C)(C)C(=O)OCOP(=O)(OCOC(=O)C(C)(C)C)C(F)(F)c1ccc(/C=C/C(=O)N[C@H](C(=O)N2CCC[C@H]2C(=O)N(c2ccccc2)c2ccc(I)cc2)C(C)(C)C)cc1 |  |  | 
3 | Active | inactive |  | inactive |  |  | Active | Active |  |  |  |  | CC(C)(C)C(=O)OCOP(=O)(OCOC(=O)C(C)(C)C)C(F)(F)c1ccc(/C=C/C(=O)N[C@H](C(=O)N2CCC[C@H]2C(=O)N(c2ccccc2)c2ccccc2)C(C)(C)C)cc1 | Active |  | Non-toxic
4 | Active | inactive |  | inactive |  |  |  |  | Active | Active |  |  | CC(C)(C)C(=O)OCOP(=O)(OCOC(=O)C(C)(C)C)C(F)(F)c1ccc(/C=C/C(=O)N[C@H](C(=O)N2CCC[C@H]2C(=O)Nc2ccccc2)C(C)(C)C)cc1 | inactive | Toxic | 
5 | Active | inactive |  | inactive |  |  |  | Active |  |  | Active | Active | CN(C(=O)[C@@H]1CCCN1C(=O)[C@@H](NC(=O)/C=C/c1ccc(C(F)(F)P(=O)(OCOC(=O)C(C)(C)C)OCOC(=O)C(C)(C)C)cc1)C(C)(C)C)c1ccccc1 | Active | Non-toxic | Non-toxic

From ChEMBL document CHEMBL3739303, “Targeting the Src Homology 2 (SH2) Domain of Signal Transducer and Activator of Transcription 6 (STAT6) with Cell-Permeable, Phosphatase-Stable Phosphopeptide Mimics Potently Inhibits Tyr641 Phosphorylation and Transcriptional Activity” (J Med Chem, 2015)
